Key:
[1] = target: NOD1 (Homo sapiens, UniProt Q9Y239); assay: Ramos Blue reporter B cell line, Tri-DAP stimulation; assay type: cell-based; conditions: Ramos cells; up to 10 μM; n = 4, data not shown
In short: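 Ramos Blue B reporter cells were pre-treated 30 min at 37°C, 5% CO2 with increasing concentrations of test compound or 0.25% v/v DMSO. They were then stimulated with the respective agonist, and reporter activity was read.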

[2] = target: T1, TLR8 (Homo sapiens, UniProt Q9NR97); assay: Human PBMC assay, ssRNA-induced TNF; assay type: cell-based
T1 sequence (Q9NR97 27-1041): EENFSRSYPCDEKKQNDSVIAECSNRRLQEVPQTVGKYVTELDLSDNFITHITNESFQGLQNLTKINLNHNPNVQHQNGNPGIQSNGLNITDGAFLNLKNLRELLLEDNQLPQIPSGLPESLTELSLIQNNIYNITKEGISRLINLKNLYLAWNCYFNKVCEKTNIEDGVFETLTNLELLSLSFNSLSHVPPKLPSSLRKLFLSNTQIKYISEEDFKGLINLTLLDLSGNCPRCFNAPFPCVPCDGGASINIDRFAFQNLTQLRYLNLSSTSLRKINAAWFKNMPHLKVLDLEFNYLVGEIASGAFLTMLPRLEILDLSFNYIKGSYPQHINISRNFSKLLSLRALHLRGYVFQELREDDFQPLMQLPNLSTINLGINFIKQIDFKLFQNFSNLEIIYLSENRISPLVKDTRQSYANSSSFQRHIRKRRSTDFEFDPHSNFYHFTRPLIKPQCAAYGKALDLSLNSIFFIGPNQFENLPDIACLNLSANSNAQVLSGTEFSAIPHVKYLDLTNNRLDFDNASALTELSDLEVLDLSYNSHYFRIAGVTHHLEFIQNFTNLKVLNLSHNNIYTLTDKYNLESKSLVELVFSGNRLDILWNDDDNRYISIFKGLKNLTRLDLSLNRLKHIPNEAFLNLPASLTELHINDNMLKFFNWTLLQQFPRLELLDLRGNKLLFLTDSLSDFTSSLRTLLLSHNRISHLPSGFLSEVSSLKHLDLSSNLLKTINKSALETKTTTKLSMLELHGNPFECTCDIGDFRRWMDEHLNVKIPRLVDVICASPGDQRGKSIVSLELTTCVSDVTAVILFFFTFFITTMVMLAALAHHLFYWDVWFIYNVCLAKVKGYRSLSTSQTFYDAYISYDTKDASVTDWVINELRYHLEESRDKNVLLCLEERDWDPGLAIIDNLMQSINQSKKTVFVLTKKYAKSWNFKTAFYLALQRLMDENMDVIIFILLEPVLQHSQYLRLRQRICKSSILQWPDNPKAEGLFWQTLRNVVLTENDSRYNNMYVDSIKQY
In short: (§1)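 Human PBMCs were pre-incubated 30 min with test compound, then stimulated with the respective TLR or IL-1R agonist at doses from earlier work. Cytokines in supernatants were quantified by immunoassay. Viability across the dose range was checked by CellTiter-Glo.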

[3] = target: IL-1 receptor (IL-1R) (Homo sapiens, UniProt P14778); assay: Human PBMC cytokine secretion, IL-1 receptor agonist; assay type: cell-based; conditions: human PBMCs; up to 10 μM; n = 5 donors, data not shown
In short: as §1

[4] = system: immune-complex stimulated ISG panel in PBMCs; assay: Five-gene ISG panel in PBMCs stimulated with SLE immune complexes; assay type: cell-based, human; conditions: MHV370 0.1 μM
In short: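 PBMCs were pre-treated 30 min with test compound, HCQ or 0.1% DMSO, then stimulated 20 h with SLE serum pre-complexed with U-937 necrotic extract. RNA was extracted and ISGs quantified by qRT-PCR with the 2−ΔΔCt method against 18S rRNA, using biological replicates. Global ISG induction was derived by normalizing each ISG's relative induction to 100%.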

[5] = target: T2, TLR7 (Mus musculus, UniProt P58681); assay type: in vivo; conditions: mice; single oral dose 5 mg/kg
T2 sequence (P58681 27-1050): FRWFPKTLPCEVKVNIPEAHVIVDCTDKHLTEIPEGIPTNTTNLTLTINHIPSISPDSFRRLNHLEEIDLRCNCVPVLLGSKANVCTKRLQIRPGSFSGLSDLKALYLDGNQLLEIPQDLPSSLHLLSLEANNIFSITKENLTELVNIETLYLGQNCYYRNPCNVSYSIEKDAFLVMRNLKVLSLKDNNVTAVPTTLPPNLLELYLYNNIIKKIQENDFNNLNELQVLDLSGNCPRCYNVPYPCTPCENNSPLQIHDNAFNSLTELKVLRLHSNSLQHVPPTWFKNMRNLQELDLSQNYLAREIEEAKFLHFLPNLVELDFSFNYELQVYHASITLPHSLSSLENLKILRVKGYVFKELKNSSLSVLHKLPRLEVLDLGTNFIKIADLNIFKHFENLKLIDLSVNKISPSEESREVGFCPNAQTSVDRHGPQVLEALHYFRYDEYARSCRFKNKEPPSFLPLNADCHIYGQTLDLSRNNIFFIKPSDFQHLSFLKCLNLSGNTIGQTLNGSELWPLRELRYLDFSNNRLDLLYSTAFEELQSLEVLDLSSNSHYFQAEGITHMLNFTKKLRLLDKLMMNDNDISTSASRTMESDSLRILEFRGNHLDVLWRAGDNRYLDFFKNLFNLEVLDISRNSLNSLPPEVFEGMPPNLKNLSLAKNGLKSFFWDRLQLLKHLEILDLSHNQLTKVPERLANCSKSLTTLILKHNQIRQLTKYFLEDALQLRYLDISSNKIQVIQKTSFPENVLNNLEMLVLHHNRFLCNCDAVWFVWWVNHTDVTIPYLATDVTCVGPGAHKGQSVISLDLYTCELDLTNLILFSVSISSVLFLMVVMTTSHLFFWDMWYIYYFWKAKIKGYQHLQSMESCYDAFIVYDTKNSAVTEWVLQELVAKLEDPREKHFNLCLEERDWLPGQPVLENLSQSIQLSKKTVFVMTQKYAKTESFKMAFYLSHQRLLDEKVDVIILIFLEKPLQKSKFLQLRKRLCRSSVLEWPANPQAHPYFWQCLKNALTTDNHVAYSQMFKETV

[6] = target: T2, TLR7; assay: Chronic TLR7 activation in vivo assay; conditions: 129/Sv mice; R848 plus MHV370 vs R848 plus vehicle
In short: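 129/Sv mice (5 per group) received R848 i.p. at 2.5 mg/kg daily for 14 days. From day 7, groups were dosed orally b.i.d. with test compound at 15 mg/kg or with vehicle. Naive mice served as reference. Blood RNA-seq counts were filtered (≥10 counts per million in ≥4 samples) and TMM-normalized in edgeR. Differential expression was analysed with limma.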

NOD1, sequence (Q9Y239 whole entry): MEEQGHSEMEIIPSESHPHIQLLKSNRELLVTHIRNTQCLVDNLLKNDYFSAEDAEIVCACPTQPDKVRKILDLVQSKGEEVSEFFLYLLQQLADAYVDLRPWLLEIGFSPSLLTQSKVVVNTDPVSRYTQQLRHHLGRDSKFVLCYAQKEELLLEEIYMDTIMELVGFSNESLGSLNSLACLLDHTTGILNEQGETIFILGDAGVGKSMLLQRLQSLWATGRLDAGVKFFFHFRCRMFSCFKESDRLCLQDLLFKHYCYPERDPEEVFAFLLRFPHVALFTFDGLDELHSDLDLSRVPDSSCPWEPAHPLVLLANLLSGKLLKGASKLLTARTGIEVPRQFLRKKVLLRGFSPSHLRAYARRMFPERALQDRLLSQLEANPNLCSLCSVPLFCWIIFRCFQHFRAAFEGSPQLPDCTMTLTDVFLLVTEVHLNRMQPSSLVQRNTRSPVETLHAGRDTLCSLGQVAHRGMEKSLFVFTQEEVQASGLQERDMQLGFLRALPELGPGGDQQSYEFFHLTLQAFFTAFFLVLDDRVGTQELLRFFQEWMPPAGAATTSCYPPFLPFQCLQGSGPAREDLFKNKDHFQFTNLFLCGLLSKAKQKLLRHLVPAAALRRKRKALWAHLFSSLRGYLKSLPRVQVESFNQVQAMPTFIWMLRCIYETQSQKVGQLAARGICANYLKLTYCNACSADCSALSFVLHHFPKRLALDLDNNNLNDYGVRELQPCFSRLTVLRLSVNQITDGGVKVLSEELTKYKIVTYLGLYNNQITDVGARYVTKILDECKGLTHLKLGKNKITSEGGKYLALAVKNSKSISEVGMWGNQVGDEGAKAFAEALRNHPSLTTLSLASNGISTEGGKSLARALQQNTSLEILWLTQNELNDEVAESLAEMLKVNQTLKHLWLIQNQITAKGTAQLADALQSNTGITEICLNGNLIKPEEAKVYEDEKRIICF
IL-1 receptor (IL-1R), sequence (P14778 18-569): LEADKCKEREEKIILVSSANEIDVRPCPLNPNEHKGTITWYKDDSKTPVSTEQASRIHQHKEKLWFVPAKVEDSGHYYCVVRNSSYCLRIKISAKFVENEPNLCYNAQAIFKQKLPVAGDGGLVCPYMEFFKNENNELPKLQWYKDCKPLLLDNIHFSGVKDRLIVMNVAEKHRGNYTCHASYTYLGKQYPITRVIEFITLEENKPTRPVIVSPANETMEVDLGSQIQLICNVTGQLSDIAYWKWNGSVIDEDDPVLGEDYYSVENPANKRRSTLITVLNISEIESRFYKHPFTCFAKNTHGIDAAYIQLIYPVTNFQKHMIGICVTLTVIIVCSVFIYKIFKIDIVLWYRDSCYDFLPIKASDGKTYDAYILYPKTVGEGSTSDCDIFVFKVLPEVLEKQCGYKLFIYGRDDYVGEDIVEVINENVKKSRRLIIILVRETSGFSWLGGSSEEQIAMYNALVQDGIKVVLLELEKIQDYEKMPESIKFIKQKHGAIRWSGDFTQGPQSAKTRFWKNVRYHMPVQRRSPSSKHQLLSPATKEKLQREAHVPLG

With Cc1cc(N2CCc3c(c(C)nn3CC34CCC(NC(=O)[C@@H]5COCCN5)(CC3)CC4)C2)c2cnn(C)c2n1 [MHV370, (S)-N-(4-((5-(1,6-dimethyl-1H-pyrazolo[3,4-b]pyridin-4-yl)-3-methyl-4,5,6,7-tetrahydro-1H-pyrazolo[4,3-c]pyridin-1-yl)methyl)bicyclo[2.2.2]octan-1-yl)morpholine-3-carboxamide] the “interference with NOD1-driven activity” value [1] was “did not interfere”, the IC50 [2] was 70 ± 7.4 nM and the “interference with cytokine secretion, IL-1R agonist” value [3] was “did not significantly interfere”. For the same compound, the “expression of a five-panel ISG signature” value [4] was “strongly suppressed”, the “CD69 expression on B cells, ex vivo R848 stimulation of blood” value [5] was “marked inhibition of CD69 expression over a period of 8 h” and the “inflammatory pathways (ISGs, TLR and TNF pathways), gene set enrichment in blood” value [6] was “all downregulated”.

Reference: article PMC10213863 (Cell Reports Medicine, 2023)
